Active and inactive are the calls of the source. The calls are words filed in the database; no cut-off is given here.
Assays:
OCI-AML-3 [1] = test: Antiproliferative activity against human OCI-AML-3 cells harbouring DNMT3A-R882C and NPM1c mutants co-expressing wild-type p53 at 0.125 to 0.25 uM assessed as decrease in cell viability in combination of 1 to 5 uM nutlin-3 after 72 hrs by WST-1 assay; assay type: functional, cell-based; settings: dose 0.125-0.25 µM
How it was run: (§1)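 WST-1 viability of OCI-AML3 combinations. 20,000 cells per well treated with 0.25 µmol/L JQ1 plus the partner compound (Nutlin-3 0–2 µmol/L or 1–5 µmol/L; TSA 20 nmol/L; vorinostat 0.625 µmol/L; sodium butyrate 0.5 mmol/L; daunorubicin 0–50 nmol/L), applied together for 72 h. Read at 450 nm and expressed as % of untreated. Three experiments run in triplicate.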

OCI-AML-3 [2] = test: Induction of apoptosis in human OCI-AML-3 cells harbouring DNMT3A-R882C and NPM1c mutants co-expressing wild-type p53 at 1 uM assessed as activation of caspase 8 measured after 24 hrs by Caspase-Glo 8 assay; assay type: functional, cell-based
How it was run: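 OCI-AML3 cells plated at 20,000 per well and treated for 24 h. Caspase 8 activation read as luminescent signal with the Caspase-Glo 8 kit; 1 µmol/L is the positive-control level used. Mean of at least three independent experiments ± SEM; Student's t-test, P < 0.05.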

OCI-AML-3 [3] = test: Induction of apoptosis in human OCI-AML-3 cells harbouring DNMT3A-R882C and NPM1c mutants co-expressing wild-type p53 at 0.25 uM assessed as activation of caspase 8 measured after 24 hrs by Caspase-Glo 8 assay; assay type: functional, cell-based
How it was run: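 Caspase-Glo 8 luminescence assay. OCI-AML3 cells plated at 20,000 per well and treated with 0.25 µmol/L JQ1 for 24 h. BI-2536 at 1 µmol/L used as positive control.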

K562 [4] = test: Antiproliferative activity against human K562 cells assessed as decrease in cell viability after 96 hrs by WST-1 assay; assay type: functional, cell-based
How it was run: (§2)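 WST-1 viability assay. 2 × 10^4 cells per well with compound, incubated for the indicated times, read at 450 nm 2–4 h after WST-1 addition. Viability is given as % of untreated cells by optical density. Compounds are dissolved in DMSO and diluted in PBS.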

OCI-AML-3 [5] = test: Induction of apoptosis in human OCI-AML-3 cells harbouring DNMT3A-R882C and NPM1c mutants co-expressing wild-type p53 at 0.25 uM assessed as activation of caspase 3/7 measured after 24 hrs by Caspase-Glo 3/7 assay; assay type: functional, cell-based
How it was run: (§3)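 Caspase-Glo 3/7 luminescence assay. OCI-AML3, Raji or K562 cells plated at 20,000 per well and treated with 0.25 µmol/L JQ1, with or without 20 nmol/L TSA. Luminescence read at 2, 4 or 24 h.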

OCI-AML-3 [6] = test: Induction of DNA damage in human OCI-AML-3 cells harbouring DNMT3A-R882C and NPM1c mutants co-expressing wild-type p53 at 0.25 uM assessed as induction of gammaH2AX incubated for 24 hrs in combination with 1 uM NU7026 by immunolabeling method; assay type: functional, cell-based
How it was run: (§4)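 OCI-AML3 cells treated 24 h with 0.25 µmol/L JQ1, alone or with 10 µmol/L KU60019, […] caffeine or 1 µmol/L NU7026 added together. Cells cytospun, fixed in 4% paraformaldehyde and permeabilized with 0.2% Triton X-100. Stained with anti-γH2AX (1:500) and anti-53BP1 (1:1000) for 1 h at RT, then fluorescent secondaries and DAPI. Pan-nuclear γH2AX cells and 53BP1 foci scored by microscopy. Three experiments.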

OCI-AML-3 [7] = test: Induction of apoptosis in human OCI-AML-3 cells harbouring DNMT3A-R882C and NPM1c mutants co-expressing wild-type p53 at 0.25 uM measured after 24 hrs by Annexin V/PI staining based flow cytometry method; assay type: functional, cell-based
How it was run: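 OCI-AML3 cells treated for 24 h with 0.25 µmol/L JQ1, Nutlin-3 or both. Stained with annexin V and propidium iodide and analyzed by flow cytometry. Quadrant analysis of apoptotic populations.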

OCI-AML-3 [8] = test: Induction of DNA damage in human OCI-AML-3 cells harbouring DNMT3A-R882C and NPM1c mutants co-expressing wild-type p53 at 0.25 uM assessed as increase in PCNA labelling for 48 hrs by DAPI staining method; assay type: functional, cell-based
OCI-AML-3 [9] = test: Induction of apoptosis in human OCI-AML-3 cells harbouring DNMT3A-R882C and NPM1c mutants co-expressing wild-type p53 at 0.25 uM assessed as activation of caspase 3/7 measured at 4 hrs by Caspase-Glo 3/7 assay; assay type: functional, cell-based; how it was run: as §3
Raji [10] = test: Antiproliferative activity against human Raji cells assessed as decrease in cell viability after 96 hrs by WST-1 assay; assay type: functional, cell-based; how it was run: as §2
OCI-AML-3 [11] = test: Antiproliferative activity against human OCI-AML-3 cells harbouring DNMT3A-R882C and NPM1c mutants co-expressing wild-type p53 at 0.25 uM assessed as decrease in cell viability in combination of 5 to 50 nM daunorubicin after 72 hrs by WST-1 assay; assay type: functional, cell-based; how it was run: as §1
OCI-AML-3 [12] = test: Induction of DNA damage in human OCI-AML-3 cells harbouring DNMT3A-R882C and NPM1c mutants co-expressing wild-type p53 at 0.25 uM assessed as increase in 53BP1 foci incubated for 24 hrs by immunolabeling method; assay type: functional, cell-based; how it was run: as §4
Raji [13] = test: Induction of apoptosis in human Raji cells at 0.25 uM assessed as activation of caspase 3/7 measured after 24 hrs by Caspase-Glo 3/7 assay; assay type: functional, cell-based; how it was run: as §3
K562 [14] = test: Induction of apoptosis in human K562 cells at 0.25 uM assessed as activation of caspase 3/7 measured after 24 hrs by Caspase-Glo 3/7 assay; assay type: functional, cell-based; how it was run: as §3
OCI-AML-3 [15] = test: Induction of apoptosis in human OCI-AML-3 cells harbouring DNMT3A-R882C and NPM1c mutants co-expressing wild-type p53 at 0.25 uM assessed as activation of caspase 3/7 measured at 2 hrs by Caspase-Glo 3/7 assay; assay type: functional, cell-based; how it was run: as §3
OCI-AML-3 [16] = test: Antiproliferative activity against human OCI-AML-3 cells harbouring DNMT3A-R882C and NPM1c mutants co-expressing wild-type p53 at 0.25 uM assessed as cell death after 96 hrs by trypan blue assay; assay type: functional, cell-based
How it was run: (§5)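 OCI-AML3 growth curves. 80,000 cells per well in medium with or without 0.25 µmol/L JQ1. Viable cells counted by trypan blue exclusion every 24 h up to 96 h.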

OCI-AML-3 [17] = test: Antiproliferative activity against human OCI-AML-3 cells harbouring DNMT3A-R882C and NPM1c mutants co-expressing wild-type p53 assessed as decrease in cell viability after 96 hrs by WST-1 assay; assay type: functional, cell-based; how it was run: as §2
OCI-AML-3 [18] = test: Antiproliferative activity against human OCI-AML-3 cells harbouring DNMT3A-R882C and NPM1c mutants co-expressing wild-type p53 at 0.25 uM assessed as decrease in cell viability in combination of 20 nM trichostatin A after 72 hrs by WST-1 assay; assay type: functional, cell-based; how it was run: as §1
OCI-AML-3 [19] = test: Antiproliferative activity against human OCI-AML-3 cells harbouring DNMT3A-R882C and NPM1c mutants co-expressing wild-type p53 at 0.25 uM assessed as decrease in cell viability after 96 hrs by trypan blue assay; assay type: functional, cell-based; how it was run: as §5
OCI-AML-3 [20] = test: Antiproliferative activity against human OCI-AML-3 cells harbouring DNMT3A-R882C and NPM1c mutants co-expressing wild-type p53 at 0.25 uM assessed as decrease in cell viability in combination of 0.625 uM vorinostat after 72 hrs by WST-1 assay; assay type: functional, cell-based; how it was run: as §1
OCI-AML-3 [21] = test: Induction of DNA damage in human OCI-AML-3 cells harbouring DNMT3A-R882C and NPM1c mutants co-expressing wild-type p53 at 0.25 uM assessed as increase in pyknotic nuclei incubated for 48 hrs by DAPI staining method; assay type: functional
How it was run: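 OCI-AML3 cells treated with 0.25 µmol/L JQ1 for 48 h, cytospun and fixed. DAPI-stained nuclei examined by fluorescence microscopy and the percentage of pyknotic nuclei scored.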

OCI-AML-3 [22] = test: Antiproliferative activity against human OCI-AML-3 cells harbouring DNMT3A-R882C and NPM1c mutants co-expressing wild-type p53 at 0.25 uM assessed as decrease in cell viability in combination of 0.5 mM sodium butyrate after 72 hrs by WST-1 assay; assay type: functional, cell-based; how it was run: as §1
OCI-AML-3 [23] = test: Induction of DNA damage in human OCI-AML-3 cells harbouring DNMT3A-R882C and NPM1c mutants co-expressing wild-type p53 at 0.25 uM assessed as increase in pan-nuclear gammaH2AX foci incubated for 24 hrs by immunolabeling method; assay type: functional, cell-based; how it was run: as §4
OCI-AML-3 [24] = test: Antiproliferative activity against human OCI-AML-3 cells harbouring DNMT3A-R882C and NPM1c mutants co-expressing wild-type p53 at 1 uM assessed as decrease in cell viability after 96 hrs by WST-1 assay; assay type: functional, cell-based; how it was run: as §2
OCI-AML-3 [25] = test: Induction of apoptosis in human OCI-AML-3 cells harbouring DNMT3A-R882C and NPM1c mutants co-expressing wild-type p53 at 0.25 uM assessed as activation of caspase 3/7 measured in combination of 20 nM trichostatin A after 24 hrs by Caspase-Glo 3/7 assay; assay type: functional, cell-based; how it was run: as §3
OCI-AML-3 [26] = test: Induction of DNA damage in human OCI-AML-3 cells harbouring DNMT3A-R882C and NPM1c mutants co-expressing wild-type p53 at 0.25 uM assessed as induction of gammaH2AX incubated for 24 hrs in combination with […] by immunolabeling method; assay type: functional, cell-based; how it was run: as §4
OCI-AML-3 [27] = test: Antiproliferative activity against human OCI-AML-3 cells harbouring DNMT3A-R882C and NPM1c mutants co-expressing wild-type p53 at 1 to 5 uM assessed as decrease in cell viability after 72 hrs by WST-1 assay; assay type: functional, cell-based; settings: dose 1-5 µM
How it was run: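 OCI-AML3 cells (DNMT3A-R882, NPM1c, p53 wild-type) in RPMI 1640 with 10% FCS, L-glutamine, penicillin and streptomycin. Cells plated at 2 × 10^4 per well and exposed for 72 h; DMSO stocks diluted in PBS. WST-1 added and absorbance read at 450 nm 2–4 h later. Viability taken relative to untreated cells (100%). Three experiments in triplicate, mean ± SEM.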

OCI-AML-3 [28] = test: Induction of DNA damage in human OCI-AML-3 cells harbouring DNMT3A-R882C and NPM1c mutants co-expressing wild-type p53 at 0.25 uM assessed as induction of gammaH2AX incubated for 24 hrs in combination with 10 uM KU60019 by immunolabeling method; assay type: functional, cell-based; how it was run: as §4

For `COc1ccc(C2=NC(c3ccc(Cl)cc3)C(c3ccc(Cl)cc3)N2C(=O)N2CCNC(=O)C2)c(OC(C)C)c1.Cc1sc2c(c1C)C(c1ccc(Cl)cc1)=N[C@@H](CC(=O)OC(C)(C)C)c1nnc(C)n1-2` (stereo unspecified), the Activity (OCI-AML-3 [1]) was “Active”.
For `CC[C@@H]1C(=O)N(C)c2cnc(Nc3ccc(C(=O)NC4CCN(C)CC4)cc3OC)nc2N1C1CCCC1`, the Activity (OCI-AML-3 [2]) was “Active”.
In the case of `Cc1sc2c(c1C)C(c1ccc(Cl)cc1)=N[C@@H](CC(=O)OC(C)(C)C)c1nnc(C)n1-2`, the Activity (OCI-AML-3 [3]) is reported as “inactive”, the IC50 (K562 [4]; K562, 96 h) is reported as greater than 2000 nM and the Activity (OCI-AML-3 [5]) is reported as “Active”. For the same compound, the Activity (OCI-AML-3 [6]) was “inactive”, the Activity (OCI-AML-3 [7]) was “Active” and the Activity (OCI-AML-3 [8]) was “Active”. The Activity (OCI-AML-3 [9]) was “inactive”, the IC50 (Raji [10]) was roughly 1000 nM and the Activity (OCI-AML-3 [11]) was “Active”. The Activity (OCI-AML-3 [12]) was “Active”, the Activity (Raji [13]) was “Active” and the Activity (K562 [14]) was “inactive”. The Activity (OCI-AML-3 [15]) was “inactive”, the Activity (OCI-AML-3 [16]) was “Active” and the IC50 (OCI-AML-3 [17]; OCI-AML-3, 96 h) was roughly 500 nM. The Activity (OCI-AML-3 [18]) was “Active”, the Activity (OCI-AML-3 [19]) was “Active” and the Activity (OCI-AML-3 [20]) was “Active”. The Activity (OCI-AML-3 [21]) was 3.2%, the Activity (OCI-AML-3 [22]) was “Active” and the Activity (OCI-AML-3 [23]) was “inactive”. The Activity (OCI-AML-3 [24]) was “Active”, the Activity (OCI-AML-3 [25]) was “Active” and the Activity (OCI-AML-3 [26]) was “inactive”.
In the case of `Cc1sc2c(c1C)C(c1ccc(Cl)cc1)=N[C@H](CC(=O)OC(C)(C)C)c1nnc(C)n1-2`, the Activity (K562 [4]) is reported as “inactive”, the Activity (Raji [10]) is reported as “inactive” and the Activity (OCI-AML-3 [17]; dose 1.0 µM) is reported as “inactive”.
With `COc1ccc(C2=NC(c3ccc(Cl)cc3)C(c3ccc(Cl)cc3)N2C(=O)N2CCNC(=O)C2)c(OC(C)C)c1` (stereo unspecified) the Activity (OCI-AML-3 [27]) was “inactive”.
`C[C@@H]1CN(CC(=O)Nc2ccc3c(c2)Cc2cccc(-c4cc(=O)cc(N5CCOCC5)o4)c2S3)C[C@H](C)O1.Cc1sc2c(c1C)C(c1ccc(Cl)cc1)=N[C@@H](CC(=O)OC(C)(C)C)c1nnc(C)n1-2` was tested, and the Activity (OCI-AML-3 [28]) was “inactive”.
